In article PMC3487391 (Journal of medicinal chemistry, 2011):

What was measured:
PRMT3 = PRMT3 (Homo sapiens, UniProt O60678); experiment: In vitro methylation fluorograph, PRMT3 with NPL3 and rpS2 as substrates; assay type: biochemical; details: compound at 100 μM
Procedure, shortened: (§1)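 Recombinant enzyme (0.1–0.2 μM) and substrate (0.5–1.5 μM) are incubated with [methyl-³H]AdoMet (85 Ci/mmol) in PBS pH 7.4. Test compound is present at 100 μM. Reactions run 90 min at 30 °C, are resolved by SDS/PAGE and transferred to PVDF. The membrane is sprayed with Enhance and exposed to film overnight. Substrate bands are located by Ponceau S, excised and counted (dpm) for graphic depiction.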

SET7 = molecular target: T1, SET7 (Homo sapiens, UniProt Q8WTS6); experiment: In vitro methylation assay, SET7 with histone H3 as substrate; assay type: biochemical; details: compound at 100 μM
T1 sequence (Q8WTS6 1-366): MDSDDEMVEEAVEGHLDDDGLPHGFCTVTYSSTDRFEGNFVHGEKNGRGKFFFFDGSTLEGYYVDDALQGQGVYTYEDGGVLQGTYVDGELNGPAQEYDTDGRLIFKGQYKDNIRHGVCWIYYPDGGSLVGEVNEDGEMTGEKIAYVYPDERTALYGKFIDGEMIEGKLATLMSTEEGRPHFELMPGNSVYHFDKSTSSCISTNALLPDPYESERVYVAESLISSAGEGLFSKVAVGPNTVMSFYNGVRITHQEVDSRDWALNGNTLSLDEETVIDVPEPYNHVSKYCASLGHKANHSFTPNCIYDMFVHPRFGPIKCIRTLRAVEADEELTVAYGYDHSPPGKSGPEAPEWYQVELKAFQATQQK

PRMT5 = PRMT5 (Homo sapiens, UniProt O14744); experiment: In vitro methylation fluorograph, PRMT5 with histone H4 as substrate; assay type: biochemical; details: compound at 100 μM
Sequence of PRMT5 (O14744 whole entry, species assumed): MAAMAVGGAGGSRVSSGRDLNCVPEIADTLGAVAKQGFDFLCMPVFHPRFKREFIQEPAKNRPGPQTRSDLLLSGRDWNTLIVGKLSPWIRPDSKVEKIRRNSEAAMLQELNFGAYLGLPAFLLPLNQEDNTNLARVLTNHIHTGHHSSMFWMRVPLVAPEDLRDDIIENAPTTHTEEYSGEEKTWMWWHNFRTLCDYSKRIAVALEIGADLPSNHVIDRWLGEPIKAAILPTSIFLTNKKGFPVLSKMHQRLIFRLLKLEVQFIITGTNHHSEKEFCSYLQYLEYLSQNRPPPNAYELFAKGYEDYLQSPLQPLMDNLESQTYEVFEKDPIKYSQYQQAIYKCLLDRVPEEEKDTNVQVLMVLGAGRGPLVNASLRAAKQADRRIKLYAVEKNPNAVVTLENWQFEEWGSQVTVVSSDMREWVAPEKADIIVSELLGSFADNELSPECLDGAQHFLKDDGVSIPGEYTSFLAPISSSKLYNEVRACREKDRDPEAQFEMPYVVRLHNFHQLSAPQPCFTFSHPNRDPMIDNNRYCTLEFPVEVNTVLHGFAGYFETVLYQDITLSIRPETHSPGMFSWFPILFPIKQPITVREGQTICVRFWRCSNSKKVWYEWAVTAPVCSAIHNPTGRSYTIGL
Procedure, shortened: as §1

CARM1 [1] = molecular target: T2, CARM1 (Homo sapiens, UniProt Q86X55); assay type: biochemical; details: compound at 100 μM; substrates PABP1, CA150, SmB, histone H3
T2 sequence (Q86X55 1-608): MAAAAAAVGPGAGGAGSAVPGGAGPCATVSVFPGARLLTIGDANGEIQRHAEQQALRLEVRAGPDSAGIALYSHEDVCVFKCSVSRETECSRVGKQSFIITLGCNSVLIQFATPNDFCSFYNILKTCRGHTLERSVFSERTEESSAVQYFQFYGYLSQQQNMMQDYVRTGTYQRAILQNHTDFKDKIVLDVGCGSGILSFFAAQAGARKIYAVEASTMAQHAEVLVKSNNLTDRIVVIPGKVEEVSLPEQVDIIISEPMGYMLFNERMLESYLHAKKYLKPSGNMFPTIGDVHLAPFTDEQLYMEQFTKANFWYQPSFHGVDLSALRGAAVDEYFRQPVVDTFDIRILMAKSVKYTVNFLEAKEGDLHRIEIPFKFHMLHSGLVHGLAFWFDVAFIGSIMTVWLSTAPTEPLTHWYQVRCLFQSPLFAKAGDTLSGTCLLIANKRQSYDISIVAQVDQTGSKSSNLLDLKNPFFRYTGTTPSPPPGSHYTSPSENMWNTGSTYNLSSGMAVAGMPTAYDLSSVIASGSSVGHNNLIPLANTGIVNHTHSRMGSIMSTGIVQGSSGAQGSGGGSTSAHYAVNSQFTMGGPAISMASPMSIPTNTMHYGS
Procedure, shortened: as §1

[2] = system: Flag-PABP1 methylation in HEK293 cells; experiment: Tetracycline-inducible Flag-PABP1 methylation reporter system in HEK293 cells; assay type: cell-based, human; details: tetracycline-induced Flag-PABP1, methyl-specific PABP1 antibody
Procedure, shortened: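 HEK293 cells engineered with a tetracycline-controlled TetR repressor carry tetO-regulated Flag-PABP1. Tetracycline is added with test compound to induce Flag-PABP1. Lysates are resolved by SDS-PAGE, where Flag-PABP1 migrates slower than endogenous PABP1. Its methylation is detected by immunoblot with an in-house methyl-specific PABP1 antibody.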

DOTL1 = DOTL1 (Homo sapiens, UniProt Q8TEK3); experiment: In vitro methylation fluorograph, DOTL1 with nucleosome as substrate; assay type: biochemical; details: compound at 100 μM
Sequence of DOTL1 (Q8TEK3 whole entry): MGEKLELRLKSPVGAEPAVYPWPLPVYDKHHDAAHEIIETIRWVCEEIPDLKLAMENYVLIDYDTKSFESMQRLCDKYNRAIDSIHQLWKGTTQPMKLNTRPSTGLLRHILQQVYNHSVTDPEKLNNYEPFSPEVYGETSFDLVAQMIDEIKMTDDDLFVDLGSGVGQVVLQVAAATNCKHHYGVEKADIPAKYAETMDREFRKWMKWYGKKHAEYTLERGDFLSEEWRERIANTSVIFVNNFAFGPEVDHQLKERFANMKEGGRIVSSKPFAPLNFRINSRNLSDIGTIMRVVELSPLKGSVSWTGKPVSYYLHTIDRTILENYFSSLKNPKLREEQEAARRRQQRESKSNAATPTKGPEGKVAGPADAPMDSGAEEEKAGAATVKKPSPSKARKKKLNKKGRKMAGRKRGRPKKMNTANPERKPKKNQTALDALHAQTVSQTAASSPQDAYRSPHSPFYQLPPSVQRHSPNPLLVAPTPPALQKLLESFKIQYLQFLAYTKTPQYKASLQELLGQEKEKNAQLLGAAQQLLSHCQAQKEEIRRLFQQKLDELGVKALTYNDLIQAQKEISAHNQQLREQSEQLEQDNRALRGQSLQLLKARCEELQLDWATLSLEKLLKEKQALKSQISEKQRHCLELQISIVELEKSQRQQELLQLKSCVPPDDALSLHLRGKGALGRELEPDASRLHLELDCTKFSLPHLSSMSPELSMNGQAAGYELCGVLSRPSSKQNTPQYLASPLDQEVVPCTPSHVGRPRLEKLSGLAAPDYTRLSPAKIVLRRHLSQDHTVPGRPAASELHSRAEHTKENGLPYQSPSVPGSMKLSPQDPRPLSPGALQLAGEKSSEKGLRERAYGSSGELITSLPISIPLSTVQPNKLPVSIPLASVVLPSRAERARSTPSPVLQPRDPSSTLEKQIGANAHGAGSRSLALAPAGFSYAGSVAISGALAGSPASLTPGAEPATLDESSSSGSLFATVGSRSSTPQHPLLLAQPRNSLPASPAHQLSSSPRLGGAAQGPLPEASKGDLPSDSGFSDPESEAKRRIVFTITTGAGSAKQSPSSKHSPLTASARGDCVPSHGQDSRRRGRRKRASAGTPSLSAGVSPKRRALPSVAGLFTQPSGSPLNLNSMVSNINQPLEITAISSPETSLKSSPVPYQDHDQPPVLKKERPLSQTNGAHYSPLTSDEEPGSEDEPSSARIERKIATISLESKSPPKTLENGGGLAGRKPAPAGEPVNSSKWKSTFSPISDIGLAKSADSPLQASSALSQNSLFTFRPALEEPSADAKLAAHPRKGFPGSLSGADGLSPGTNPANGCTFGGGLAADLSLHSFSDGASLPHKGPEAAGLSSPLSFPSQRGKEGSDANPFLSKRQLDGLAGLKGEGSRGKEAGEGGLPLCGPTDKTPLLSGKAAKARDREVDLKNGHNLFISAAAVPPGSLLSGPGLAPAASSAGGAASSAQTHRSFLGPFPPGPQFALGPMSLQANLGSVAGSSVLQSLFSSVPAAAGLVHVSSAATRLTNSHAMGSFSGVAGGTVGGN
Procedure, shortened: as §1

G9a = molecular target: T3, G9a (Homo sapiens, UniProt Q96KQ7); experiment: In vitro methylation fluorograph, G9a with H3 as substrate; assay type: biochemical; details: compound at 100 μM
T3 sequence (Q96KQ7 1-1210): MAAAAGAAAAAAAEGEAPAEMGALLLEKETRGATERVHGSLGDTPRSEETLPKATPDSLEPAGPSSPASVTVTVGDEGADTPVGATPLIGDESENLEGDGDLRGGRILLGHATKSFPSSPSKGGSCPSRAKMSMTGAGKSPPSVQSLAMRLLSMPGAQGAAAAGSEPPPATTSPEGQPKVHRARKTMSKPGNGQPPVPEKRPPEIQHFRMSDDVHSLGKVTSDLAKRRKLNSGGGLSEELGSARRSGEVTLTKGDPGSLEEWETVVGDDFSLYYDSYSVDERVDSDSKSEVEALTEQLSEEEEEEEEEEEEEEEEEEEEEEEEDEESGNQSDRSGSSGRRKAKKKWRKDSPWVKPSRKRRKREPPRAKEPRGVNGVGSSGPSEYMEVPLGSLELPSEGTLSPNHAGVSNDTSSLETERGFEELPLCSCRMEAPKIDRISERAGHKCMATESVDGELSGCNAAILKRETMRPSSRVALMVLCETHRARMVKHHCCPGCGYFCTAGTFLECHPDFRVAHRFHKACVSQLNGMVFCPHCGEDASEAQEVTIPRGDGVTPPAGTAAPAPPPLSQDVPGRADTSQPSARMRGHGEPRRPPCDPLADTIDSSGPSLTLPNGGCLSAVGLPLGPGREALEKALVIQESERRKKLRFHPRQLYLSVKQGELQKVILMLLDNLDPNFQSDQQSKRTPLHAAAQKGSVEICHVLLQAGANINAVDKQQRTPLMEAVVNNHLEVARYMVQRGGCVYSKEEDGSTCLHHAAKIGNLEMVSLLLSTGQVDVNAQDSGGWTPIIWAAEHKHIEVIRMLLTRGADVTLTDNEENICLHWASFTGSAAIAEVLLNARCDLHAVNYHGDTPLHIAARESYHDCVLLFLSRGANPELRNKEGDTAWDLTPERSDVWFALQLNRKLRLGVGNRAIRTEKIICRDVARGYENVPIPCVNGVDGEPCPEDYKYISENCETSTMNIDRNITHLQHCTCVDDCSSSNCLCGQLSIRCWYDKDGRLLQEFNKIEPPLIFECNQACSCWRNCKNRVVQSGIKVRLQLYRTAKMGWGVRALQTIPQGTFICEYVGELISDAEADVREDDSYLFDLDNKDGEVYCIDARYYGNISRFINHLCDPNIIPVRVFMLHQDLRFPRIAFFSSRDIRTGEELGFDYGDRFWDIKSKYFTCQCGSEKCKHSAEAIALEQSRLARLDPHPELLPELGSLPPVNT
Procedure, shortened: as §1

Suv39H1 = molecular target: T4, Suv39H1 (Homo sapiens, UniProt O43463); experiment: In vitro methylation fluorograph, Suv39H1 with H3 as substrate; assay type: biochemical; details: compound at 100 μM
T4 sequence (O43463 1-412): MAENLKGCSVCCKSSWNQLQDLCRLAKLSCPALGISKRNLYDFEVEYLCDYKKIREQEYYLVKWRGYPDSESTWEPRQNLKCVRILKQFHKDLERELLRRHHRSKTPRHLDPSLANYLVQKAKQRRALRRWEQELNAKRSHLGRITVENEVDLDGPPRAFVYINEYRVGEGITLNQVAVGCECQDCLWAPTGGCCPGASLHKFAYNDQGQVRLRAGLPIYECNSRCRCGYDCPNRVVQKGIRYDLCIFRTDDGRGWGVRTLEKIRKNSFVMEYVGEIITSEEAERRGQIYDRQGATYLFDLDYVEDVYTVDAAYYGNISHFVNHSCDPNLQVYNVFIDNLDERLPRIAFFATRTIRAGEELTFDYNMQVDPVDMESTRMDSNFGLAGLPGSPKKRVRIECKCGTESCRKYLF
Procedure, shortened: as §1

[3] = system: PSA promoter in LNCaP cells; experiment: PSA luciferase assay in LNCaP cells; assay type: cell-based, human; details: two days, relative to CMV-Renilla control
Procedure, shortened: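 LNCaP cells are grown in phenol-red-free RPMI1640 with 10% charcoal-stripped FCS and seeded ~20 h before Lipofectamine transfection with 300 ng PSA(ARE)-LUC and 2 ng humanized CMV-Renilla. After 12 h, cells receive 20 nM DHT plus test compound at increasing concentrations. After 42–44 h, 5/6 of the washed, harvested cells go to a dual luciferase assay, normalised to Renilla. Values are mean ± SD of triplicates.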

LNCaP cells = experiment: Cell viability by Cell Titer-Glo; assay type: cell-based; details: at concentrations that impacted the luciferase assay
Procedure, shortened: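 LNCaP cells are grown in phenol-red-free RPMI1640 with 10% charcoal-stripped FCS and transfected with PSA(ARE)-LUC and CMV-Renilla. After 12 h they are treated with 20 nM DHT plus increasing concentrations of test compound. After 42–44 h, cells are washed twice with PBS and harvested, and 1/6 of them is assayed with CellTiter-Glo luminescent reagent for ATP-based viability.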

CARM1 [4] = molecular target: T2, CARM1; experiment: In vitro methylation assay, CARM1 with PABP1 as substrate; assay type: biochemical; details: for effect against PABP1 methylation by CARM1 (fluorograph): compound at 20 μM

Sequence of PRMT3 (O60678 whole entry, species assumed): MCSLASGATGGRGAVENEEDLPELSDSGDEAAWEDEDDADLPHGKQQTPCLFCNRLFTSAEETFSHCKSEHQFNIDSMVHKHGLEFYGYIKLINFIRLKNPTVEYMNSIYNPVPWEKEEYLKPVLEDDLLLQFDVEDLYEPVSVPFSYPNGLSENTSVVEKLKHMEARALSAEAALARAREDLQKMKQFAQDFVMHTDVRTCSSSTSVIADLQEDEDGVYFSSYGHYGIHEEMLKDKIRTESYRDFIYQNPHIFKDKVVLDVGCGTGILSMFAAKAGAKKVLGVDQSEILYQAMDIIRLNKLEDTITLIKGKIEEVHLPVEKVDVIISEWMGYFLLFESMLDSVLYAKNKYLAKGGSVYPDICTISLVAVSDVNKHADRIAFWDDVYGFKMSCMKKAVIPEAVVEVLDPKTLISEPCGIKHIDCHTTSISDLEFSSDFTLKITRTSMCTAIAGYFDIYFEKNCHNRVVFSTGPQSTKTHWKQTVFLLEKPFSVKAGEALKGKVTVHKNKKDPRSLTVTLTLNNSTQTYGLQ

Row | effect against PABP1 methylation by CARM1 (fluorograph) (CARM1 [4]) | Compound | inhibition of PRMT3 (fluorograph) (PRMT3) | activity against SET7 (fluorograph) (SET7) | inhibition of PRMT5 (fluorograph) (PRMT5) | inhibition of CARM1 activity on various substrates (fluorograph) (CARM1 [1]) | inhibition of Flag-PABP1 methylation [2] | activity against DOTL1 (fluorograph) (DOTL1) | activity against G9a (fluorograph) (G9a) | activity against Suv39H1 (fluorograph) (Suv39H1) | concentration effective on PSA reporter activity [3] [µM] | effects on cell viability (LNCaP cells) | enzyme preference of inhibition (in words) (CARM1 [4]; series 7a-m, IC50 determination vs PRMT1, CARM1, SET7 (Table S1))
1 |  | O=C1/C(=C/c2ccc(O)c(Br)c2)CN(Cc2cccc(Cl)c2)C/C1=C\c1ccc(O)c(Br)c1 [8e] | able to inhibit to some extent | No significant activity | high inhibition | strongly inhibited | only 7g was able to inhibit | No significant activity | No significant activity | No significant activity |  |  | 
2 |  | O=C1/C(=C/c2ccc(O)c(Br)c2)CN(CC(=O)c2ccccc2)C/C1=C\c1ccc(O)c(Br)c1 [8l] |  | No significant activity | high inhibition | strongly inhibited | only 7g was able to inhibit | No significant activity | No significant activity | No significant activity | 30 | no or little effects | 
3 | no effect | O=C1/C(=C/c2ccc(O)c(Br)c2)CN(CCCc2ccccc2)C/C1=C\c1ccc(O)c(Br)c1 [8k] |  |  |  |  |  |  |  |  |  |  | 
4 |  | O=C1/C(=C/c2ccc(O)c(Br)c2)CN(Cc2ccccc2)C/C1=C\c1ccc(O)c(Br)c1 [7g, 1-benzyl-3,5-bis(3-bromo-4-hydroxybenzylidene) piperidin-4-one] | able to inhibit to some extent | No significant activity |  | strongly inhibited | able to inhibit | No significant activity | No significant activity | No significant activity |  | no or little effects | preferably inhibited CARM1
5 | no effect | Cc1ccc(CN2C/C(=C\c3ccc(O)c(Br)c3)C(=O)/C(=C/c3ccc(O)c(Br)c3)C2)cc1 [8c] |  |  |  |  |  |  |  |  |  |  | 
